In ChEMBL document CHEMBL4270599, “Synthesis of a 3'-C-ethynyl-β-d-ribofuranose purine nucleoside library: Discovery of C7-deazapurine analogs as potent antiproliferative nucleosides” (Eur J Med Chem, 2018):

Legend:
L1210 = assay: Antiproliferative activity against mouse L1210 cells after 48 hrs by Coulter counter method; type: functional, cell-based; conditions: L1210, 48 h
Outline: (§1)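 Cell count assay in 96-well microtiter plates; (5–7.5) × 10⁴ tumor cells per well plus test compound. Cells proliferated at 37 °C in humidified CO₂-controlled atmosphere, 48 h for murine leukemia L1210, 72 h for human lymphocytic CEM and cervix carcinoma HeLa. Counted by Coulter counter; IC₅₀ is the concentration that inhibits proliferation by 50%.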

CCRF-CEM = assay: Antiproliferative activity against human CEM cells after 72 hrs by Coulter counter method; type: functional, cell-based; outline: as §1
HeLa = assay: Antiproliferative activity against human HeLa cells after 72 hrs by Coulter counter method; type: functional, cell-based; outline: as §1
Human alphaherpesvirus 1 [1] = assay: Antiviral activity against Human herpesvirus 1 KOS strain infected in HELF cells assessed as inhibition of virus-induced cytopathogenicity; type: functional, organism-based; conditions: Human alphaherpesvirus 1, KOS
Outline: (§2)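 Confluent human embryonic lung fibroblast monolayers in 96-well plates were infected with 100 CCID50 of virus or, for VZV, 20 PFU, in the presence of varying compound concentrations. For HCMV/VZV-type assays, residual virus was removed after 1–2 h before compound addition. Cytopathicity or plaque formation was scored once complete in untreated infected controls. Highest concentration tested was 100 μM.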

Human alphaherpesvirus 2 = assay: Antiviral activity against Human herpesvirus 2 G strain infected in HELF cells assessed as inhibition of virus-induced cytopathogenicity; type: functional, organism-based; conditions: Human alphaherpesvirus 2, strain G
Outline: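 Confluent Hel fibroblast cultures in 96-well plates inoculated with 100 CCID₅₀ virus in presence of varying compound concentrations. Cytopathicity recorded once complete in untreated virus-infected controls. EC₅₀ is the concentration reducing virus-induced cytopathogenicity by 50%; compounds tested up to 100 μM.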

Human alphaherpesvirus 1 [2] = assay: Antiviral activity against thymidine kinase-deficient acyclovir-resistant Human herpesvirus 1 KOS strain infected in HELF cells assessed as inhibition of virus-induced cytopathogenicity; type: functional, organism-based; conditions: Human alphaherpesvirus 1, KOS; outline: as §2
[3] = Cytotoxicity against HELF cells assessed as alteration of cell morphology by microscopic analysis; type: cell-based; conditions: human
Outline: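 Uninfected Hel fibroblast cultures exposed to compound alongside antiviral assays. Minimal cytotoxic concentration (MCC) is the concentration giving microscopically visible alteration of normal cell morphology.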

[4] = Cytotoxicity against HELF cells after by Coulter counter method; type: cell-based; conditions: human
Outline: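 Hel fibroblast proliferation measured by Coulter Counter cell count in presence of compound. CC₅₀ is the concentration (μM) reducing cell proliferation by 50%.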

Human alphaherpesvirus 3 [5] = assay: Antiviral activity against thymidine kinase-deficient Varicella Zoster virus Oka strain infected in HELF cells assessed as inhibition of virus-induced plaque formation; type: functional, organism-based; conditions: Human alphaherpesvirus 3, strain Oka vaccine; outline: as §2
Human alphaherpesvirus 3 [6] = assay: Antiviral activity against thymidine kinase-deficient Varicella Zoster virus 07-1 strain infected in HELF cells assessed as inhibition of virus-induced plaque formation; type: functional, organism-based; conditions: Human alphaherpesvirus 3, 07-1, HELF; outline: as §2
Human betaherpesvirus 5 [7] = assay: Antiviral activity against Human cytomegalovirus AD169 strain infected in HELF cells assessed as inhibition of virus-induced cytopathogenicity; type: functional, organism-based; conditions: Human betaherpesvirus 5, AD169, HELF
Outline: (§3)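 Confluent human embryonic lung fibroblasts in 96-well plates inoculated with 100 CCID₅₀ HCMV. Residual virus removed after 1–2 h, then cultures incubated with varying compound concentrations. Cytopathicity scored once complete in untreated infected controls. EC₅₀ is the concentration reducing virus-induced cytopathicity by 50%.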

Human betaherpesvirus 5 [8] = assay: Antiviral activity against Human cytomegalovirus Davis strain infected in HELF cells assessed as inhibition of virus-induced cytopathogenicity; type: functional, organism-based; conditions: Human betaherpesvirus 5, Davis; outline: as §3

Row | Structure (SMILES) | IC50 (L1210) [µM] | IC50 (CCRF-CEM) [µM] | IC50 (HeLa) [µM] | EC50 (Human alphaherpesvirus 1 [1]) [µM] | EC50 (Human alphaherpesvirus 2) [µM] | EC50 (Human alphaherpesvirus 1 [2]) [µM] | MCC [3] [µM] | CC50 [4] [µM] | EC50 (Human alphaherpesvirus 3 [5]) [µM] | EC50 (Human alphaherpesvirus 3 [6]) [µM] | EC50 (Human betaherpesvirus 5 [7]) [µM] | EC50 (Human betaherpesvirus 5 [8]) [µM] | CC50 ([4]; HELF cells) [µM]
1 | C#C[C@@]1(O)[C@@H](CO)O[C@@H](n2cc(I)c3c(Cl)ccnc32)[C@@H]1O | 20 | 0.26 | 1.1 | > 100 | > 100 | > 100 | 20 to 100 | 0.16 | 9.82 | 8.26 | 2.31 | 0.66 | –
2 | C#C[C@@]1(O)[C@@H](CO)O[C@@H](n2cnc3c(-c4ccc(Cl)cc4)ncnc32)[C@@H]1O | 225 | 124 | 170 | – | – | – | – | – | – | – | – | – | –
3 | Nc1ccn(C[C@@H](CO)OCP(=O)(O)O)c(=O)n1 [CIDOFOVIR] | – | – | – | 1.5 | 1.2 | – | 250 to 300 | – | – | – | 1.59 | 1.45 | –
4 | C#C[C@@]1(O)[C@@H](CO)O[C@@H](n2cc(I)c3c(N)ccnc32)[C@@H]1O | 0.044 | 0.31 | 0.18 | – | – | – | – | – | – | – | – | – | –
5 | C#C[C@@]1(O)[C@@H](CO)O[C@@H](n2c(C(F)(F)F)cc3c(N)ncnc32)[C@@H]1O | > 250 | > 250 | > 250 | – | – | – | – | – | – | – | – | – | –
6 | Nc1nc2c(ncn2COC(CO)CO)c(=O)[nH]1 [GANCICLOVIR] | – | – | – | – | – | – | 100 to 350 | – | – | – | – | – | –
7 | C#C[C@@]1(O)[C@@H](CO)O[C@@H](n2cc(Cl)c3c(N)ccnc32)[C@@H]1O | 0.98 | 5.4 | 1.7 | – | – | – | ≥ 100 | – | > 100 | 17.5 | > 100 | 20 | –
8 | C#C[C@@]1(O)[C@@H](CO)O[C@@H](n2cc(-c3ccco3)c3c(N)ncnc32)[C@@H]1O | 30 | 17 | 14 | – | – | – | – | – | – | – | – | – | –
9 | C#C[C@@]1(O)[C@@H](CO)O[C@@H](n2cnc3c(-c4ccccc4)ncnc32)[C@@H]1O | > 250 | > 250 | > 250 | – | – | – | – | – | – | – | – | – | –
10 | C#C[C@@]1(O)[C@@H](CO)O[C@@H](n2cc(C(F)(F)F)c3c(N)ncnc32)[C@@H]1O | 0.11 | 0.36 | 0.75 | – | – | – | – | – | – | – | – | – | –
11 | C#C[C@@]1(O)[C@@H](CO)O[C@@H](n2cnc3c(-c4ccc(C)cc4)ncnc32)[C@@H]1O | 205 | 154 | > 250 | – | – | – | – | – | – | – | – | – | –
12 | C#C[C@@]1(O)[C@@H](CO)O[C@@H](n2cnc3c(N)ncnc32)[C@@H]1O | – | – | – | > 4 | > 4 | > 4 | 20 | – | 1.82 | 1.64 | ≥ 4 | ≥ 4 | 0.7 to 0.73
13 | C#C[C@@]1(O)[C@@H](CO)O[C@@H](n2cc(Cl)c3c(Cl)ccnc32)[C@@H]1O | 75 | 1.3 | 6.3 | 16.3 | > 100 | 10.6 | 20 to 100 | 5.25 | 16.6 | 3.06 | 0.51 | 0.53 | –
14 | Nc1nc2c(ncn2COCCO)c(=O)[nH]1 [ACYCLOVIR] | – | – | – | – | – | – | 250 to 440 | > 440 | – | – | – | – | –
15 | C#C[C@@]1(O)[C@@H](CO)O[C@@H](n2ccc3c(Cl)ccnc32)[C@@H]1O | 197 | 86 | 135 | > 100 | > 100 | > 100 | 20 to 100 | – | > 100 | > 100 | > 100 | > 100 | –
16 | C#C[C@@]1(O)[C@@H](CO)O[C@@H](n2cnc3c(-c4ccc(F)cc4)ncnc32)[C@@H]1O | > 250 | 223 | 220 | – | – | – | – | – | – | – | – | – | –
17 | C#C[C@@]1(O)[C@@H](CO)O[C@@H](n2cc(Br)c3c(Cl)ccnc32)[C@@H]1O | 30 | 0.56 | 0.89 | 6.67 | > 100 | 5.83 | ≥ 100 | 0.35 | 2.76 | 2.27 | 0.36 | 0.35 | –
18 | CC[C@@]1(O)[C@@H](CO)O[C@@H](n2cc(Cl)c3c(N)ncnc32)[C@@H]1O | 1.2 | 2.6 | 4.4 | 2.1 | 0.63 | 1.27 | 4 to 20 | 3.41 | 1.71 | 3.74 | 1.79 | > 4 | –
19 | C#C[C@@]1(O)[C@@H](CO)O[C@@H](n2cnc3c(-c4ccc(OC)cc4)ncnc32)[C@@H]1O | > 250 | > 250 | > 250 | – | – | – | – | – | – | – | – | – | –
20 | C#Cc1cn([C@@H]2O[C@H](CO)[C@](O)(C#C)[C@H]2O)c2ncnc(N)c12 | 159 | 63 | 114 | – | – | – | – | – | – | – | – | – | –
